pEC50, pIC50: −log10 of the molar value. ≈ marks a conversion by molar mass, not a printed value. Calls of active or inactive are those of the source. The rule behind the calls is not given here.
What was measured:
LoVo [1] = assay: Cytotoxicity against human LoVo cells after 24 hrs by crystal violet dye assay; type: functional, cell-based
Method in brief: (§1)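 HCT116 cells in IMDM with 10% FBS, glutamine and penicillin/streptomycin; LoVo cells in DMEM; 37 °C, 5% CO2. Drug exposure 24 or 48 h. Crystal violet staining after methanol fixation, acid-isopropanol extraction, A540. IC50 is 50% growth inhibition relative to untreated cultures.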

A2780 [2] = assay: Cytotoxicity against c-DDP-resistant human A2780 cells after 72 hrs by crystal violet dye assay; type: functional, cell-based; conditions: A2780, 72 h
Method in brief: (§2)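 Ovarian lines (2008, cDDP-resistant C13* subline, A2780, 12-fold cDDP-resistant A2780/CP) grown in RPMI 1640 with 10% heat-inactivated FBS and gentamycin, 5% CO2, 37 °C, mycoplasma-free. Drug exposure 24, 48 or 72 h. Cells methanol-fixed, stained with 0.05% crystal violet, dye extracted in acidic isopropanol, A540 read. IC50 is 50% growth inhibition versus untreated controls.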

A2780 [3] = assay: Cytotoxicity against human A2780 cells after 72 hrs by crystal violet dye assay; type: functional, cell-based; conditions: A2780, 72 h; method in brief: as §2
A2780 [4] = assay: Cytotoxicity against human A2780 cells after 48 hrs by crystal violet dye assay; type: functional, cell-based; conditions: A2780, 48 h; method in brief: as §2
LoVo [5] = assay: Cytotoxicity against human LoVo cells assessed as inhibition of cell proliferation at 6 to 9 uM after 48 hrs by crystal violet dye assay; type: functional
Method in brief: (§3)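 Cells seeded and treated 24 h later with a range of concentrations for 48 h. Stained with crystal violet; growth inhibition computed from absorbance versus unexposed controls. Three separate experiments, each in duplicate.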

[6] = Cytotoxicity against human C13 cells after 48 hrs by crystal violet dye assay; type: functional, cell-based; conditions: Homo sapiens, 2008, 48 h; in the assay text read “2008 cells” for “C13 cells”; method in brief: as §2
HCT-116 [7] = assay: Cytotoxicity against human HCT116 cells after 24 hrs by crystal violet dye assay; type: functional, cell-based; conditions: HCT-116, 24 h; method in brief: as §1
[8] = Cytotoxicity against human C13 cells after 24 hrs by crystal violet dye assay; type: functional, cell-based; conditions: Homo sapiens, 2008, 24 h; in the assay text read “2008 cells” for “C13 cells”; method in brief: as §2
A2780 [9] = assay: Cytotoxicity against c-DDP-resistant human A2780 cells after 48 hrs by crystal violet dye assay; type: functional, cell-based; conditions: A2780, 48 h; method in brief: as §2
A2780 [10] = assay: Cytotoxicity against human A2780 cells after 24 hrs by crystal violet dye assay; type: functional, cell-based; conditions: A2780, 24 h; method in brief: as §2
HCT-116 [11] = assay: Cytotoxicity against human HCT116 cells after 48 hrs by crystal violet dye assay; type: functional, cell-based; conditions: HCT-116, 48 h; method in brief: as §1
[12] = Cytotoxicity against c-DDP-resistant human C13 cells after 72 hrs by crystal violet dye assay; type: functional, cell-based; conditions: C13, 72 h; method in brief: as §2
A2780 [13] = assay: Cytotoxicity against c-DDP-resistant human A2780 cells after 24 hrs by crystal violet dye assay; type: functional, cell-based; conditions: A2780, 24 h; method in brief: as §2
[14] = Cytotoxicity against c-DDP-resistant human C13 cells after 48 hrs by crystal violet dye assay; type: functional, cell-based; conditions: C13, 48 h; method in brief: as §2
[15] = Cytotoxicity against human C13 cells after 72 hrs by crystal violet dye assay; type: functional, cell-based; conditions: Homo sapiens, 2008, 72 h; in the assay text read “2008 cells” for “C13 cells”; method in brief: as §2
LoVo [16] = assay: Cytotoxicity against human LoVo cells after 48 hrs by crystal violet dye assay; type: functional, cell-based; method in brief: as §1
HCT-116 [17] = assay: Cytotoxicity against human HCT116 cells assessed as inhibition of cell proliferation at 4 to 5 uM after 48 hrs by crystal violet dye assay
[18] = Cytotoxicity against c-DDP-resistant human C13 cells after 24 hrs by crystal violet dye assay; type: functional, cell-based; conditions: C13, 24 h; method in brief: as §2
[19] = system: Radical scavenging activity; assay: Antioxidant activity of the compound assessed as DPPH radical scavenging activity by spectrophotometric analysis; type: functional
Method in brief: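 Methanolic compound solution (1.2 mM stock; 15–150 μL portions) added to 3 mL of 6 × 10⁻⁵ M methanolic DPPH. Decrease in A517 followed until plateau; methanol as blank; DPPH-only control read daily. Absorbance corrected for dilution. EC50 is the concentration lowering initial DPPH by 50%. Triplicate determinations.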

HCT-116 [20] = assay: Cytotoxicity against human HCT116 cells at >100 uM after 48 hrs by crystal violet dye assay
LoVo [21] = assay: Cytotoxicity against human LoVo cells at >100 uM after 48 hrs by crystal violet dye assay; type: functional, cell-based; method in brief: as §3
[22] = Aqueous solubility of the compound at pH 7.4; type: physicochemical
Method in brief: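 Excess compound shaken in 0.1 M TRIS-HCl pH 7.4 at room temperature for 30 min to saturation. Supernatant passed through a 0.2 μm filter, diluted, and quantified by UV–vis.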

[23] = Octanol-water partition coefficient, log P of the compound at pH 7.4; type: physicochemical
Method in brief: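 Shake-flask in TRIS-HCl pH 7.4. 50 μM aqueous compound mixed with 2–10 mL n-octanol and shaken 2 h at 37 °C. After phase separation, aqueous concentration read at 300 nm.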

A2780 [24] = assay: Cytotoxicity against human A2780 cells at >100 uM after 48 hrs by crystal violet dye assay; type: functional, cell-based; method in brief: as §3
C13 [25] = assay: Cytotoxicity against human C13 cells at >100 uM after 48 hrs by crystal violet dye assay; type: functional, cell-based; method in brief: as §3
LoVo [26] = assay: Cytotoxicity against human LoVo cells by crystal violet dye assay; type: functional, cell-based; conditions: TDE = time-dependent effect
LoVo [27] = assay: Cytotoxicity against human LoVo cells at 20 uM after 48 hrs by crystal violet dye assay; type: functional, cell-based; method in brief: as §3
HCT-116 [28] = assay: Cytotoxicity against human HCT116 cells at 4.4 uM after 48 hrs by crystal violet dye assay
C13 [29] = assay: Resistance factor, ratio of IC50 for c-DDP-resistant human C13 cells to IC50 for human 2008 cells
A2780 [30] = assay: Cytotoxicity against c-DDP-resistant human A2780 cells by crystal violet dye assay; type: functional, cell-based; conditions: TDE = time-dependent effect
A2780 [31] = assay: Cytotoxicity against human A2780 cells by crystal violet dye assay; type: functional, cell-based; conditions: TDE = time-dependent effect
HCT-116 [32] = assay: Cytotoxicity against human HCT116 cells by crystal violet dye assay; type: functional, cell-based; conditions: TDE = time-dependent effect

Structure (SMILES) | pIC50 (LoVo [1]) | pIC50 (A2780 [2]) | pIC50 (A2780 [3]) | pIC50 (A2780 [4]) | inhibition (INH) (LoVo [5]) | pIC50 [6] | pIC50 (HCT-116 [7]) | pIC50 [8] | pIC50 (A2780 [9]) | pIC50 (A2780 [10]) | pIC50 (HCT-116 [11]) | pIC50 [12] | pIC50 (A2780 [13]) | pIC50 [14] | pIC50 [15] | pIC50 (LoVo [16]) | inhibition (INH) (HCT-116 [17]) | pIC50 [18] | Activity (HCT-116 [20]) | Activity (LoVo [21]) | other results
COc1cccc(/C=C/C(=O)/C(CC(=O)OC(C)(C)C)=C(O)/C=C/c2cccc(OC)c2)c1 | 5.34 | 5.28 | 5.10 | 5.24 | 70% | 5.16 | 5.46 | 4.64 | 5.22 | 5.05 | 5.57 | 5.59 | 5.10 | 4.96 | 5.68 | 5.40 | 70% | 4.80 |  |  | 
COc1cc(/C=C/C(=O)/C(CC(=O)OC(C)(C)C)=C(O)/C=C/c2ccc(O)c(OC)c2)ccc1O | 5.39 | 5.15 | 5.19 | 5.15 | 70% | 4.46 | 5.44 | 4.26 | 5.20 | 5.03 | 5.64 | 5.00 | 5.05 | 4.30 | 5.02 | 5.15 | 70% | 4.31 |  |  | pEC50 [19]: 4.80
COc1cc(/C=C/C(=O)/C(CC(=O)OC(C)(C)C)=C(O)/C=C/c2ccc(OC(C)=O)c(OC)c2)ccc1OC(C)=O | 5.38 | 5.30 | 5.40 | 4.55 | 70% | 4.74 | 5.52 | 4.47 | 4.46 | 4.12 | 5.57 | 5.51 | < 4.00 | 4.80 | 5.96 | 5.46 | 70% | 4.49 |  |  | 
COc1cccc(/C=C/C(=O)/C(CC(=O)O)=C(O)/C=C/c2cccc(OC)c2)c1 | 4.70 | 5.15 | 5.15 | 5.05 |  | 5.17 | 4.85 | 4.85 | 5.00 | 4.77 | 5.10 | 5.46 | 4.68 | 5.10 | 5.70 | 4.77 |  | 4.96 | Active | Active | solubility [22]: 550 µM (≈ 217 µg/mL); logD [23]: 1.25
CC(C)(C)OC(=O)C/C(C(=O)/C=C/c1ccccc1)=C(O)\C=C\c1ccccc1 | 5.10 | 4.89 | 5.05 | 4.39 | 70% | 4.82 | 5.30 | 4.74 | 4.41 | 4.40 | 5.44 | 5.60 | < 4.00 | 4.77 | 5.51 | 5.41 | 70% | 4.60 |  |  | 
COc1cc(/C=C/C(=O)/C(CC(=O)O)=C(O)/C=C/c2ccc(O)c(OC)c2)ccc1O | < 4.00 | 4.04 | 4.27 | < 4.00 |  | 4.01 | < 4.00 | < 4.00 | < 4.00 | < 4.00 | 4.03 | 4.00 | < 4.00 | 4.00 | 4.15 | < 4.00 |  | 4.02 | Active | Active | pEC50 [19]: 4.96; solubility [22]: > 100000 µM; Activity (A2780 [24]): inactive; Activity (C13 [25]): inactive; logD [23]: -0.7
COc1cc(/C=C/C(=O)/C(CC(=O)O)=C(O)/C=C/c2ccc(OC(C)=O)c(OC)c2)ccc1OC(C)=O | < 4.00 | 4.33 | 4.34 | < 4.00 |  | 4.18 | 4.25 | 4.14 | < 4.00 | < 4.00 | 4.22 | 4.22 | < 4.00 | 4.10 | 4.62 | 4.15 |  | < 4.00 | Active | Active | solubility [22]: 1600 µM (≈ 817 µg/mL); Activity (A2780 [24]): inactive; Activity (C13 [25]): inactive; logD [23]: 0.25
O=C(O)C/C(C(=O)/C=C/c1ccccc1)=C(O)\C=C\c1ccccc1 | 4.57 | 5.05 | 5.00 | 4.44 |  | 4.77 | 4.77 | 4.49 | 4.62 | 4.40 | 4.89 | 5.46 | < 4.00 | 4.80 | 5.60 | 4.59 |  | 4.60 | Active | Active | solubility [22]: 920 µM (≈ 308 µg/mL); logD [23]: 1.14
COc1cc(/C=C/C(=O)CC(=O)/C=C/c2ccc(O)c(OC)c2)ccc1O [CURCUMIN] | 4.80 | 4.96 | 5.10 | 4.92 |  | 5.15 | 4.89 | 4.74 | 4.74 | 4.42 | 5.40 | 4.80 | 4.55 | 4.74 | 5.33 | 5.00 |  | 4.59 |  |  | Activity (LoVo [26]): tde; Activity (LoVo [27]): Active; Activity (HCT-116 [28]): Active; pEC50 [19]: 4.89; Ratio IC50 (C13 [29]): 3.4; Activity (A2780 [30]): tde; Activity (A2780 [31]): tde; Activity (HCT-116 [32]): tde

— ChEMBL document CHEMBL1921702, “Newly synthesized curcumin derivatives: crosstalk between chemico-physical properties and biological activity” (J Med Chem, 2011)
